Measurements from ChEMBL document CHEMBL4219177, “Synthesis and evaluation of the antibacterial activities of aryl substituted dihydrotriazine derivatives” (Bioorg Med Chem Lett, 2018).
In brackets after ≈: the same amount, converted by molar mass.

Legend:
[1] = tested on: Streptococcus mutans; assay: Antibacterial activity against Streptococcus mutans 3289 after 24 hrs by two-fold serial dilution method; format: functional; conditions: Streptococcus mutans, 3289, 24 h
[2] = tested on: Pseudomonas aeruginosa; assay: Antibacterial activity against Pseudomonas aeruginosa 2742 after 24 hrs by two-fold serial dilution method; format: functional; conditions: Pseudomonas aeruginosa, 2742, 24 h
Procedure, shortened: (§1)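 Bacteria grown to mid-log phase in Mueller-Hinton broth, diluted 1000-fold, and inoculated at 10^5 CFU/mL. Compounds were dissolved in DMSO (final ≤0.05%) and two-fold serially diluted. MIC was the lowest concentration giving complete growth inhibition after 24 h at 37 °C, with growth read as absorbance at 650 nm. Each experiment was run three times.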

[3] = tested on: Staphylococcus aureus; assay: Antibacterial activity against quinolone-resistant Staphylococcus aureus isolate CCARM 3505 after 24 hrs by two-fold serial dilution method; format: functional; conditions: isolate CCARM 3505, 24 h
Procedure, shortened: (§2)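 Broth microdilution MIC. Bacteria were grown to mid-log phase in Mueller-Hinton broth, diluted 1000-fold, and inoculated at 10^5 CFU/mL. Compounds in DMSO (final ≤0.05%) were tested as two-fold serial dilutions from 64 to 0.25. Plates were incubated 24 h at 37 °C and growth read as absorbance at 650 nm. MIC = concentration completely inhibiting growth. Experiments were run three times.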

[4] = tested on: Staphylococcus aureus; assay: Antibacterial activity against methicillin-resistant Staphylococcus aureus isolate CCARM 3167 after 24 hrs by two-fold serial dilution method; format: functional; conditions: isolate CCARM 3167, 24 h
[5] = tested on: Candida albicans; assay: Antifungal activity against Candida albicans 7535 after 24 hrs by two-fold serial dilution method; format: functional; conditions: Candida albicans, 7535, 24 h
[6] = tested on: Escherichia coli; assay: Antibacterial activity against Escherichia coli 1924 after 24 hrs by two-fold serial dilution method; format: functional; conditions: Escherichia coli, 1924, 24 h; procedure, shortened: as §1
[7] = tested on: Staphylococcus aureus; assay: Antibacterial activity against Staphylococcus aureus 4220 after 24 hrs by two-fold serial dilution method; format: functional; conditions: RN4220, 24 h; procedure, shortened: as §2
[8] = tested on: Salmonella typhimurium; assay: Antibacterial activity against Salmonella typhimurium 2421 after 24 hrs by two-fold serial dilution method; format: functional, Salmonella enterica subsp. enterica serovar Typhimurium; conditions: Salmonella enterica, 2421, 24 h; procedure, shortened: as §1
[9] = tested on: L02; assay: Cytotoxicity against human L02 cells assessed as growth inhibition after 24 hrs by MTT assay; format: cell-based; conditions: L02, 24 h

Row | Structure (SMILES) | MIC [1] [µg/mL] | MIC [2] [µg/mL] | MIC [3] [µg/mL] | MIC [4] | MIC [5] [µg/mL] | MIC [6] [µg/mL] | MIC [7] | MIC [8] [µg/mL] | IC50 [9] [µM]
1 | COc1ccccc1C(=O)/C=C/c1ccc(C2N=C(N)NC(N(C)C)=N2)cc1 (configuration not stated) | 64 (≈ 170 µM) | > 64 | 64 (≈ 170 µM) | 64 µg/mL | 32 (≈ 84.8 µM) | 64 (≈ 170 µM) | 64 µg/mL | > 64 | 
2 | CN(C)C1=NC(c2ccc(OCC(=O)c3ccccc3)cc2)N=C(N)N1 (configuration not stated) | > 64 | > 64 | > 64 | > 64 µg/mL | > 64 | > 64 | > 64 µg/mL | > 64 | 
3 | Cc1ccc(C(=O)/C=C/c2ccc(C3N=C(N)NC(N(C)C)=N3)cc2)cc1 (configuration not stated) | 16 (≈ 44.3 µM) | > 64 | 16 (≈ 44.3 µM) | 16 µg/mL | 16 (≈ 44.3 µM) | 32 (≈ 88.5 µM) | 32 µg/mL | > 64 | 
4 | OC(Cn1cncn1)(Cn1cncn1)c1ccc(F)cc1F [FLUCONAZOLE] | 1 (≈ 3.27 µM) |  |  |  |  |  |  |  | 
5 | COc1cccc(C(=O)/C=C/c2ccc(C3N=C(N)NC(N(C)C)=N3)cc2)c1 (configuration not stated) | 16 (≈ 42.4 µM) | > 64 | 16 (≈ 42.4 µM) | 16 µg/mL | 16 (≈ 42.4 µM) | 16 (≈ 42.4 µM) | 32 µg/mL | > 64 | 
6 | Cc1ccc(C(=O)/C=C/c2ccc(C3N=C(N)NC(N(C)C)=N3)cc2)c(C)c1 (configuration not stated) | 32 (≈ 85.2 µM) | > 64 | 32 (≈ 85.2 µM) | 32 µg/mL | 32 (≈ 85.2 µM) | 32 (≈ 85.2 µM) | 32 µg/mL | > 64 | 
7 | Cc1ccc(COc2ccc3cc(C4N=C(N)NC(N(C)C)=N4)ccc3c2)cc1 (configuration not stated) | 2 (≈ 5.16 µM) | 64 (≈ 165 µM) | 2 (≈ 5.16 µM) | 2 µg/mL | 4 (≈ 10.3 µM) | 2 (≈ 5.16 µM) | 2 µg/mL | 64 (≈ 165 µM) | 
8 | CN(C)C1=NC(c2ccc3cc(OCc4ccccc4Cl)ccc3c2)N=C(N)N1 (configuration not stated) | 2 (≈ 4.9 µM) | 64 (≈ 157 µM) | 1 (≈ 2.45 µM) | 1 µg/mL | 1 (≈ 2.45 µM) | 1 (≈ 2.45 µM) | 2 µg/mL | 64 (≈ 157 µM) | 
9 | CN(C)C1=NC(c2ccc3cc(OCc4cccc(Cl)c4)ccc3c2)N=C(N)N1 (configuration not stated) | 2 (≈ 4.9 µM) | 64 (≈ 157 µM) | 1 (≈ 2.45 µM) | 1 µg/mL | 1 (≈ 2.45 µM) | 1 (≈ 2.45 µM) | 2 µg/mL | 64 (≈ 157 µM) | 
10 | CN(C)C1=NC(c2ccc(/C=C/C(=O)c3ccc(Cl)cc3Cl)cc2)N=C(N)N1 (configuration not stated) | 4 (≈ 9.61 µM) | 64 (≈ 154 µM) | 8 (≈ 19.2 µM) | 19.3 µM | 8 (≈ 19.2 µM) | 8 (≈ 19.2 µM) | 19.3 µM | > 64 | 45.1
11 | CN(C)C1=NC(c2ccc(/C=C/C(=O)c3ccccc3Br)cc2)N=C(N)N1 (configuration not stated) | 16 (≈ 37.5 µM) | > 64 | 32 (≈ 75.1 µM) | 32 µg/mL | 32 (≈ 75.1 µM) | 64 (≈ 150 µM) | 64 µg/mL | > 64 | 
12 | Cc1ccc(COc2ccc(C3N=C(N)NC(N(C)C)=N3)cc2)cc1 (configuration not stated) | 16 (≈ 47.4 µM) | > 64 | 32 (≈ 94.8 µM) | 32 µg/mL | 16 (≈ 47.4 µM) | 16 (≈ 47.4 µM) | 32 µg/mL | > 64 | 
13 | CN(C)C1=NC(c2ccc3cc(OCc4ccc(Br)cc4)ccc3c2)N=C(N)N1 (configuration not stated) | 1 (≈ 2.21 µM) | 64 (≈ 141 µM) | 1 (≈ 2.21 µM) | 1 µg/mL | 1 (≈ 2.21 µM) | 1 (≈ 2.21 µM) | 1 µg/mL | 64 (≈ 141 µM) | 
14 | CN(C)C1=NC(c2ccc3cc(OCC(=O)c4ccc(Br)cc4)ccc3c2)N=C(N)N1 (configuration not stated) | 8 (≈ 16.7 µM) | 64 (≈ 133 µM) | 4 (≈ 8.33 µM) | 8.35 µM | 16 (≈ 33.3 µM) | 8 (≈ 16.7 µM) | 16.7 µM | 64 (≈ 133 µM) | 58.7
